CHOP inhibitor: inhibitors of CHOP promoter induction, primary screen, cell-based, unfolded protein response, luciferase reporter. CHO-K1 CHOP-promoter luciferase, tunicamycin-induced, 15-18 h. inhibition, % at 10 µM. 220,000 compounds, 3.8% hits. AID 2732, 2010;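 active = compounds that reduced the stress-induced luciferase reporter signal by more than about 70% of percent inhibition, limit read from the data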;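 note: 0% = tunicamycin plus vehicle and 100% = wells without tunicamycin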
NR3A LBD binder: binders of NR3A ligand-binding domain, primary screen, biophysical, differential scanning fluorimetry, uHTS; 340,000 compounds, 2.5% hits; Tm shift relative to glycine control, % at 25 µM; NR3A LBD differential scanning fluorimetry, Tm shift; 0% = protein alone, 100% = glycine-bound protein;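 active = melting temperature shift of at least 10% of the positive control shift, at one fixed dose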
WT yeast gro inh: growth inhibition of WT strain, primary screen, mitochondrial fusion inhibitor project, WT and mutant strains, chemical genetic | inhibition, % at 10 µM | mitochondrial fusion phenotypic screen | 190,000 compounds, 2.1% hits; in the data active = inhibition above about 58%; tested in S. cerevisiae
EBV gp42 block: Epstein-Barr virus gp42 inhibitors, primary screen, biochemical, uHTS, fluorescence polarization; 220,000 compounds, 0.42% hits; AID 1085, 2008; Glycoprotein 42 (Epstein-Barr virus (strain AG876)), Q1HVG2; inhibition, % (tested at 21.74 µM); Fluorescence polarization binding assay, mP read-out; in the data active = inhibition above about 50%
Target sequence (Q1HVG2 whole entry, looked up): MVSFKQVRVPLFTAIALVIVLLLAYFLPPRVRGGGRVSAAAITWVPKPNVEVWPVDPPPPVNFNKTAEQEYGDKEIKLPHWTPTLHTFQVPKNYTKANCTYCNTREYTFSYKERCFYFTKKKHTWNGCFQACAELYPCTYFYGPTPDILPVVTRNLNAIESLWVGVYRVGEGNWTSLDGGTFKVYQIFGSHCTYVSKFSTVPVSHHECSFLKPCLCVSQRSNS
MPTP block: mitochondrial permeability transition pore inhibitors, primary screen, biochemical, isolated mouse mitochondria, absorbance. Ca2+ swelling absorbance, 30 min. 360,000 compounds, 1.4% hits. inhibition, % at 10 µM;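 active = inhibition of 50% or more, scaled per plate between neutral and stimulator controls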;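 note: 0% = DMSO wells given calcium and 100% = 1 mM EGTA wells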
Tb MetRS inh: T. brucei MetRS inhibitors, primary screen, biochemical, luminescence. purified T. brucei MetRS, ATP depletion, Kinase-Glo luminescence. inhibition, % at 11.9 µM. 360,000 compounds, 0.4% hits;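 active = inhibition above a per-plate cutoff of the control wells' mean inhibition plus 3 SD, cut at about 5.5% in these data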;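 note: 0% = DMSO wells median and 100% = median of wells with control inhibitor compound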
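Assay system: T. brucei methionyl-tRNA synthetase, purified | Medium: HEPES buffer with MgCl2, KCl, DTT, spermine, BSA, pyrophosphatase | Compound: 11.9 µM single point | Incubation: 15 min enzyme-compound preincubation, 2 h reaction, 10 min detection, 25 °C | Measured by: Kinase-Glo luciferase luminescence reporting remaining unconsumed ATP | Measure: % inhibition normalized to control-well medians | Replication: Singlicate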
The depositor's hits bear a star; . = no result shown. Rows were chosen to be rich in hits. Some 6.4% of all compounds tested hit in one or more screens of this group.

SMILES	CHOP inhibitor	NR3A LBD binder	WT yeast gro inh	EBV gp42 block	MPTP block	Tb MetRS inh
CCC(=O)c1ccc(OCc2ccccc2)c(OC)c1	36	11*	-7	-3	2	0
O=C(/C=C/Nc1ccc(Br)cn1)c1cccc(OC(F)F)c1	.	14*	.	.	1	0
O=C(O)CSc1ccc(NC(=O)Nc2ccccc2F)cc1	-4	10*	.	-11	1	0
O=C(CSc1nnc(NC(=O)c2ccco2)s1)Nc1ccccc1	-7	3	-25	-1	1	0
COc1cccc(Nc2nc(NCCO)c3ccccc3n2)c1	57	-1	60*	-12	0	1
COc1ccc(-c2onc3ccc(Br)cc23)cc1	7	2	7	127*	4	0
Cc1ccc(Nc2nnc(-c3ccc4c(c3)OCO4)o2)c(C)c1	-6	-16	.	-10	-1	0
O=C(CSc1nnc(-c2ccncc2)n1Cc1ccco1)Nc1nc(-c2ccccc2)cs1	77*	3	-11	-7	0	0
NC(=NCCc1c[nH]c2ccccc12)NS(=O)(=O)c1ccc(F)cc1	21	-2	-9	-2	4	0
Cc1c(C(=O)Nc2cccc(C(F)(F)F)c2)oc2ccc(S(=O)(=O)N3CCOCC3)cc12	52	25*	-20	-10	3	-1
Cn1nnnc1SCC(=O)Nc1ccccc1N1CCCCC1	14	3	0	140*	-4	-2
O=C(OC1Cn2c(=O)ccc(=O)n2C1)c1ccc([N+](=O)[O-])cc1	0	-1	-23	-15	0	1
O=S(=O)(c1cccc(C(F)(F)F)c1)N1CCC(c2cc(-c3cccc4ccccc34)n[nH]2)CC1	56	-2	16	-19	-1	-1
O=C(O)c1ccc(N2C(=O)C3ON(c4ccccc4)C(c4ccccc4F)C3C2=O)cc1 (stereo not given)	11	-1	-7	-13	0	-1
Cc1ccc2nc(SCC(=O)Nc3ccc(C)c([N+](=O)[O-])c3)[nH]c2c1	59	-18	18	-22	6	1
CCOC(=O)c1c(COc2ccccc2)oc2ccc(O)cc12	.	-9	-26	-26	.	.
CCOc1ccc(OCC)c(S(=O)(=O)NCCOC23CC4CC(CC(C4)C2)C3)c1	56	1	74*	10	5	-1
Cc1cc(C)c2cc(CN(Cc3nnnn3C3CCCCC3)CC3CCCO3)c(=O)[nH]c2c1 (stereo not given)	71*	-9	6	-10	1	-1
O=Nc1c(O)n(Cc2c(Cl)cccc2Cl)c2ccccc12	91*	-2	-3	-13	11	-1
O=C(NCCCn1ccnc1)c1nc(Cn2ccc([N+](=O)[O-])n2)no1	.	-1	.	.	-3	-1
O=C(COC(=O)CC(c1ccccc1)c1ccccc1)NCc1ccccc1	38	0	17	7	2	-1
COc1ccc(N2CCN(C(c3ccccc3)c3nnnn3C(C)(C)C)CC2)cc1 (stereo not given)	.	.	.	.	0	-1
O=C(C#Cc1ccccc1)NCc1ccccc1F	.	-1	.	.	1	-1
O=C(c1cccc(S(=O)(=O)NCc2ccccc2)c1)N1CCCCC1	.	2	.	.	0	0
Cc1ccc(/C(N)=N/OC(=O)c2cccc(F)c2)cc1	44	9	16	-6	1	0
COc1ccc(NC(=O)N2c3ccccc3CC2C)cc1OC (stereo not given)	-5	0	95*	-12	0	-1
CC1CC(C)CN(C(=O)c2ccc3c(=O)n(Cc4ccc5c(c4)OCO5)c(=S)[nH]c3c2)C1 (stereo not given)	95*	-4	-10	-11	25	0
Cc1ccc(NC(=O)c2ccc(F)cc2)cc1S(=O)(=O)N1CCCCCC1	16	-3	18	-9	-1	1
Cc1nn(-c2ccccc2)c(C)c1/C=N/n1c(-c2ccc(C(C)(C)C)cc2)n[nH]c1=S	84*	-6	39	-17	4	-1

Screening data from PubChem BioAssay.
